Paper PMC7839511 (Antiviral Research, 2021)

Assays:
Assay type in all cases: biochemical
[1] = molecular target: rhinovirus HRV3C protease (Human rhinovirus 14, UniProt P03303); assay: 3CLpro and HRV3C duplex SAMDI-MS assay, HRV3C readout
In short: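 Enzymes preincubated 30 min with test compound. Biotinylated cognate peptides added (10 µM each, final). Reaction ran 30 min, then formic acid quench and bicarbonate neutralisation. Captured on SAMDI chips for 1 h; product conversion AUCprod/(AUCInt Stnd + AUCprod).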

Human Cathepsin L = Human Cathepsin L (Homo sapiens, UniProt P07711); assay: Human cathepsin L assay; conditions: FRET Cathepsin L IC50, 10 pM human cathepsin L, 2 μM Z-FR-AMC, pH 5.5
In short: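 Human enzyme, 10 pM final, preincubated 30 min with test compound at ambient temperature in 20 mM sodium acetate, 1 mM EDTA, 0.005% Brij-35, 5 mM DTT, pH5.5. Started with 2 μM Z-FR-AMC (final). Fluorescence (355/460 excitation/emission) read at 2-min intervals over 30 min. IC50 from four-parameter curve fit.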

SARS-CoV-2 3CLpro = SARS-CoV-2 3CLpro (Severe acute respiratory syndrome coronavirus 2, UniProt P0DTD1); conditions: duplex SAMDI-MS assay

Sequence of rhinovirus HRV3C protease (P03303 1538-1719 limits assumed): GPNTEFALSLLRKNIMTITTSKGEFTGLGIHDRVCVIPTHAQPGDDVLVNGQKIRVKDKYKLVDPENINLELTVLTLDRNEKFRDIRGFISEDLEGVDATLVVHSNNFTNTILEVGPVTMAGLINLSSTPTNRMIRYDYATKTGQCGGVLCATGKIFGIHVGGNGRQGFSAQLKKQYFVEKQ
Sequence of Human Cathepsin L (P07711 114-333): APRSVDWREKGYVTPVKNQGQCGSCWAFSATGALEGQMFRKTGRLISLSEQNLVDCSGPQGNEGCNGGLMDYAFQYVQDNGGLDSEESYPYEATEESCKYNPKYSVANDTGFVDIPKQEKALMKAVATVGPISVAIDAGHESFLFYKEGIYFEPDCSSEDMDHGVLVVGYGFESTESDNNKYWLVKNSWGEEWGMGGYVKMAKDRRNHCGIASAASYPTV

SMILES | IC50 [1] [µM] | IC50 (Human Cathepsin L) [µM] | inhibition of 3CLpro (in words) (SARS-CoV-2 3CLpro)
CC(C)(C)NC(=O)N[C@H](C(=O)N1C[C@H]2[C@@H]([C@H]1C(=O)NC(CC1CCC1)C(=O)C(N)=O)C2(C)C)C(C)(C)C (some centres unmarked) [Boceprevir] | > 100 | 2.3 | –
CCOC(=O)/C=C/[C@H](C[C@@H]1CCNC1=O)NC(=O)[C@@H](CC(=O)[C@@H](NC(=O)c1cc(C)on1)C(C)C)Cc1ccc(F)cc1 [Rupintrivir] | 0.00104 | 4.4 | no observed inhibition
